Test results reported in ChEMBL document CHEMBL1136891, “1,3-dialkyl-8-N-substituted benzyloxycarbonylamino-9-deazaxanthines as potent adenosine receptor ligands: Design, synthesis, structure-affinity and structure-selectivity relationships” (Bioorg Med Chem, 2009).
Converted amounts (≈) assume the structure as drawn.

Tests used:
Adenosine receptor A2b [1] = target: T1, Adenosine receptor A2b (Homo sapiens, UniProt P29275); experiment: Displacement of [3H]DPCPX from human recombinant adenosine A2B receptor expressed in HEK293 cells by beta scintillation counter; assay type: cell-based
T1 sequence (P29275 whole entry): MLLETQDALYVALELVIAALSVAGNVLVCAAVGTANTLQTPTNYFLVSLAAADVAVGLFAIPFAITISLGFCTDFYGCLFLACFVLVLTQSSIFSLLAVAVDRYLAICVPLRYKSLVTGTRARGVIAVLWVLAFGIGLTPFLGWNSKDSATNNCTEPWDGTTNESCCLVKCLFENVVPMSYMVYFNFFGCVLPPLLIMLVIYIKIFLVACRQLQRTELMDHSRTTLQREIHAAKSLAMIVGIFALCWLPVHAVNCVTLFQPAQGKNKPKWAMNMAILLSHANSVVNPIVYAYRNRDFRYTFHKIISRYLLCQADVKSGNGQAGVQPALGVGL
Method in brief: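 Competition binding on membranes from transfected HEK-293 cells expressing hA2B, using 35 nM [3H]DPCPX. Non-specific binding was defined with NECA. Incubation was 30 min at 25 °C, followed by filtration and scintillation counting. Ki values are means of two independent experiments in duplicate.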

Adenosine receptor A2a [2] = target: T2, Adenosine receptor A2a (Homo sapiens, UniProt P29274); experiment: Displacement of [3H]ZM241385 from human recombinant adenosine A2A receptor expressed in HeLa cells by beta scintillation counter; assay type: cell-based
Homo sapiens = organism: Homo sapiens; experiment: Selectivity index, ratio of Ki for human recombinant adenosine A2A receptor to Ki for human recombinant adenosine A2B receptor
Method in brief: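 Competition binding on membranes at 25 °C for 30 min, then filtration and beta scintillation counting. hA2A: transfected HeLa cells, 3 nM [3H]ZM241385, non-specific binding with 50 µM NECA. hA2B: transfected HEK-293 cells, 35 nM [3H]DPCPX, non-specific binding with 400 µM NECA. Ki values are means of two independent duplicate experiments. SI = Ki hA2A / Ki hA2B.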

Adenosine receptor A1 = target: T3, Adenosine receptor A1 (Homo sapiens, UniProt P30542); experiment: Displacement of [3H]DPCPX from human recombinant adenosine A1 receptor expressed in CHO cells by beta scintillation counter; assay type: cell-based
T3 sequence (P30542 whole entry): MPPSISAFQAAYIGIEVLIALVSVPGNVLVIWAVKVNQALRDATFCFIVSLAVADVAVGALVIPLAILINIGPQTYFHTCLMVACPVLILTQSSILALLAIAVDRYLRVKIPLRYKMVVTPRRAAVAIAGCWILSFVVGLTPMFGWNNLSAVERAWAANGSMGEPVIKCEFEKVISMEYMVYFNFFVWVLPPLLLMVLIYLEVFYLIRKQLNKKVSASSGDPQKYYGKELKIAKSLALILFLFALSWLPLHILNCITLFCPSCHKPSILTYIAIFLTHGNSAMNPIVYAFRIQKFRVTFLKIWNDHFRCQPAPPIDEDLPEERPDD
Method in brief: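 Membranes from CHO cells expressing hA1, labelled with 2 nM [3H]DPCPX. Non-specific binding was defined with excess (R)-PIA. Incubated 25 °C for 60 min, then filtered and counted. Ki values are means of two independent experiments with duplicate points.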

Adenosine receptor A3 = target: T4, Adenosine receptor A3 (Homo sapiens, UniProt P0DMS8); experiment: Displacement of [3H]NECA from human recombinant adenosine A3 receptor expressed in HeLa cells by beta scintillation counter; assay type: cell-based
T4 sequence (P0DMS8 whole entry): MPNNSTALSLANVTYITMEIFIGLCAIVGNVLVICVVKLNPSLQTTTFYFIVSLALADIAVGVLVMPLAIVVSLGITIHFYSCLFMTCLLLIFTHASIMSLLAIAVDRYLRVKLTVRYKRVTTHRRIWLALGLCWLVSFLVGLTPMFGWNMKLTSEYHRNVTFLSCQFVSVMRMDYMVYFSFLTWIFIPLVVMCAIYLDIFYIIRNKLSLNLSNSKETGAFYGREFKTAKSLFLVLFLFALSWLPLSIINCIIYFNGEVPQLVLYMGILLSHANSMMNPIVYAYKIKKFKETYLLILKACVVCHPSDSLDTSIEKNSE
Method in brief: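 HeLa-hA3 membranes labelled with 30 nM [3H]NECA. Non-specific binding was defined with (R)-PIA. Incubation was 180 min at 25 °C, then filtration and scintillation counting. Ki values are means of two independent experiments with duplicate points.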

[3] = Solubility in water; assay type: physicochemical
Method in brief: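 Compound stock at 1 mg/ml in DMSO, added in small portions (typically 14 additions) to 50 mM Tris/HCl pH 7.4 at room temperature, keeping final DMSO below 5%. Precipitation was detected as light-scattering absorbance at 600–820 nm. The solubility limit was taken from a bilinear fit of absorbance versus DMSO added. Mean ± SEM of two assays.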

[4] = target: T5, Adenosine receptor A2b (Homo sapiens) (UniProt P29275); experiment: Displacement of [3H]DPCPX from human recombinant adenosine A2B receptor expressed in HEK293 cells at 1 uM by beta scintillation counter; assay type: cell-based
T5 sequence (whole entry): T1 sequence (P29275 whole entry)

Adenosine receptor A2a [5] = target: Adenosine receptor A2a (Rattus norvegicus, UniProt P30543); experiment: Antagonist activity at adenosine A2A receptor in Wistar-Kyoto rat aorta assessed as inhibition of phenylephrine-induced contraction treated 30 mins before phenylephrine challenge measured after 60 mins
Adenosine receptor A2b [6] = target: T6, Adenosine receptor A2b (Rattus norvegicus, UniProt P29276); experiment: Antagonist activity at adenosine A2B receptor in Wistar-Kyoto rat colon assessed as inhibition of NECA-induced relaxation after 30 mins; conditions: read-out: pA2 (converted)
T6 sequence (P29276 whole entry): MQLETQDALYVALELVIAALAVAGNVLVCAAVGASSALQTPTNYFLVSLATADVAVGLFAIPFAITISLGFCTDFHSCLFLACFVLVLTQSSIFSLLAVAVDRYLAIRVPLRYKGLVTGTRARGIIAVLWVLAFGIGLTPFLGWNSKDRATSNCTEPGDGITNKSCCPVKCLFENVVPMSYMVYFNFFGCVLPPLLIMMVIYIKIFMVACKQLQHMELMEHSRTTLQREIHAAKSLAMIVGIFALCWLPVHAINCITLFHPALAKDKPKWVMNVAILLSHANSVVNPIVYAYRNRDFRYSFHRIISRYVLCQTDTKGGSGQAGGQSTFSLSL

Adenosine receptor A2a [7] = target: T2, Adenosine receptor A2a; experiment: Displacement of [3H]ZM241385 from human recombinant adenosine A2A receptor expressed in HeLa cells at 1 uM by beta scintillation counter

T2 sequence (P29274 whole entry): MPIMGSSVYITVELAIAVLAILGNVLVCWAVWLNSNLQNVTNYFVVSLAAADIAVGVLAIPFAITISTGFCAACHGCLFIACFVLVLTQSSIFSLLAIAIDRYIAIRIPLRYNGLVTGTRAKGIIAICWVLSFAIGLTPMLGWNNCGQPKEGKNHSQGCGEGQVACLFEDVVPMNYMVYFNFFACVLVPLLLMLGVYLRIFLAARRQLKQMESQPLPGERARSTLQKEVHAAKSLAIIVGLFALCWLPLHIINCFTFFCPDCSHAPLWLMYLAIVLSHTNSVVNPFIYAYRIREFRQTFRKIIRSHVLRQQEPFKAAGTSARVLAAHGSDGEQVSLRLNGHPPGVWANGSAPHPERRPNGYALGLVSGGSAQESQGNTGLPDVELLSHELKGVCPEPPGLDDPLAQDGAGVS
Sequence of Adenosine receptor A2a (Rattus norvegicus, UniProt P30543) (P30543 whole entry): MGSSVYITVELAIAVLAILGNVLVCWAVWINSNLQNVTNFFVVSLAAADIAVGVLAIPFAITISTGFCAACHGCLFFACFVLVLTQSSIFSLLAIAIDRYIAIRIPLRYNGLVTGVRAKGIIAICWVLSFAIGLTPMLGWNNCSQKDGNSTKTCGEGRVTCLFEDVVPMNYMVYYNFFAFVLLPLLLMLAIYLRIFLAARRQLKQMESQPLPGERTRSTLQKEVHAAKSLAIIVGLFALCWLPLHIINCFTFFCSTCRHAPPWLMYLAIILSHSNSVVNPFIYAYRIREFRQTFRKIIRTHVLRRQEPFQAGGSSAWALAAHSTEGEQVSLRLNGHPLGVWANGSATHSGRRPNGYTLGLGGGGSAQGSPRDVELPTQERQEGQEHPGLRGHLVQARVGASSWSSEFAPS

Compound | Ki (Adenosine receptor A2b [1]) [nM] | Ki (Adenosine receptor A2a [2]) [nM] | Ratio Ki (Homo sapiens) | Ki (Adenosine receptor A1) [nM] | Ki (Adenosine receptor A3) [nM] | inhibition [4] [%] | inhibition (Adenosine receptor A2a [7]) [%] | solubility [3] [µg/mL] | Kb (Adenosine receptor A2a [5]) [nM] | Kb (Adenosine receptor A2b [6]) [nM]
Cn1c(=O)c2[nH]c(-c3ccc(COC(=O)N4CCc5ccccc5C4)cc3)cc2n(C)c1=O | 2.1 | 43.7 | 20.4 |  |  |  |  |  |  | 
CCCn1c(=O)c2[nH]c(-c3ccc(COC(=O)Nc4cc[nH]n4)cc3)cc2n(CCC)c1=O | 5.9 | 10 | 1.7 |  |  |  |  |  |  | 
Cn1c(=O)c2[nH]c(-c3ccc(COC(=O)Nc4ccccc4)cc3)cc2n(C)c1=O | 2.8 | 34.7 | 12.6 | 2.2 | 275 |  |  |  |  | 
Cn1c(=O)c2[nH]c(-c3ccc(COC(=O)N4CCN(c5ccccc5)CC4)cc3)cc2n(C)c1=O | 11.5 | 132 | 11.5 |  |  |  |  |  |  | 
Cn1c(=O)c2[nH]c(-c3ccc(COC(=O)Nc4ccc(F)cc4)cc3)cc2n(C)c1=O | 9.5 | 72.4 | 7.6 | 17.8 | 871 |  |  |  |  | 
Cn1c(=O)c2[nH]c(-c3ccc(COC(=O)Nc4ccsc4)cc3)cc2n(C)c1=O | 0.8 | 10.5 | 12.6 | 10 | 363 |  |  | 21.5 (≈ 52.4 µM) | 28.2 | 2.19
CCCn1c(=O)c2[nH]c(-c3ccc(COC(=O)N4CCN(c5cccc(Cl)c5)CC4)cc3)cc2n(CCC)c1=O | 24 | 28.2 | 1.2 |  |  |  |  |  |  | 
Cn1c(=O)c2[nH]c(-c3ccc(COC(=O)Nc4ccco4)cc3)cc2n(C)c1=O | 3.2 | 18.2 | 5.6 |  |  |  |  |  |  | 
Cn1c(=O)c2[nH]c(-c3ccc(COC(=O)NCc4ccccc4)cc3)cc2n(C)c1=O | 16.2 | 1000 | 61.6 |  |  |  |  |  |  | 
CCCn1c(=O)c2[nH]c(-c3ccc(COC(=O)Nc4ccon4)cc3)cc2n(CCC)c1=O | 1.7 | 21.9 | 12.9 |  |  |  |  |  |  | 

The next lines start with results.

Ki (Adenosine receptor A2b [1]) [nM] | Ki (Adenosine receptor A2a [2]) [nM] | Ratio Ki (Homo sapiens) | Ki (Adenosine receptor A1) [nM] | Ki (Adenosine receptor A3) [nM] | inhibition [4] [%] | inhibition (Adenosine receptor A2a [7]) [%] | Compound | solubility [3] [µg/mL] | Kb (Adenosine receptor A2a [5]) [nM] | Kb (Adenosine receptor A2b [6]) [nM]
7.1 | 28.8 | 4.1 | 20.4 | 331 |  |  | CCCn1c(=O)c2[nH]c(-c3ccc(COC(=O)Nc4ccccc4)cc3)cc2n(CCC)c1=O | 27 (≈ 58.6 µM) |  | 
 | 447 |  |  |  | 46 |  | CCCn1c(=O)c2[nH]c(-c3ccc(COC(=O)N4CCN(c5ccccc5)CC4)cc3)cc2n(CCC)c1=O |  |  | 
602 | 2240 | 3.7 |  |  |  |  | CCCn1c(=O)c2[nH]c(-c3ccc(COC(=O)Nc4cccs4)cc3)cc2n(CCC)c1=O |  |  | 
1 | 15.1 | 15.1 |  |  |  |  | Cn1c(=O)c2[nH]c(-c3ccc(COC(=O)Nc4cccs4)cc3)cc2n(C)c1=O |  |  | 
81.3 | 490 | 6 |  |  |  |  | Cn1c(=O)c2[nH]c(-c3ccc(COC(=O)Nc4ccccn4)cc3)cc2n(C)c1=O |  |  | 
42.7 | 50.1 | 1.2 |  |  |  |  | CCCn1c(=O)c2[nH]c(-c3ccc(COC(=O)N4CCN(c5ccc(F)cc5)CC4)cc3)cc2n(CCC)c1=O |  |  | 
501 | 3310 | 6.6 |  |  |  |  | CCCn1c(=O)c2[nH]c(-c3ccc(COC(=O)Nc4ccsc4)cc3)cc2n(CCC)c1=O |  |  | 
13.8 |  |  |  |  |  | 15 | CCCn1c(=O)c2[nH]c(-c3ccc(COC(=O)Nc4ccccc4)cc3)cc2n(C)c1=O |  |  | 
7.8 | 35.5 | 4.6 |  |  |  |  | CCCn1c(=O)c2[nH]c(-c3ccc(COC(=O)Nc4cnccn4)cc3)cc2n(CCC)c1=O |  |  | 
2 | 118 | 59 | 0.4 | 71 |  |  | CCCn1c(=O)c2[nH]c(-c3ccc(COC(=O)Nc4ccc(F)cc4)cc3)cc2n(CCC)c1=O |  |  | 
